Measurements taken from ChEMBL document CHEMBL4613307, “Sigma Receptor Ligands Carrying a Nitric Oxide Donor Nitrate Moiety: Synthesis, In Silico, and Biological Evaluation” (ACS Med Chem Lett, 2020).
Activity calls are given as the source filed them. The calls are words filed in the database; no cut-off is given here.

Assays:
[1] = target: Sigma non-opioid intracellular receptor 1 (Cavia porcellus, UniProt Q60492); assay: Displacement of [3H]-(+)-pentazocine from sigma1 receptor in guinea pig brain membranes incubated for 1 hr by liquid scintillation counting method; type: cell membranes, Membrane
Outline: (§1)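 Radioligand binding at σ1 and σ2 receptors, with [3H]DTG as the σ2 radioligand. Ki given as mean ± SD of at least two experiments run in triplicate.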

[2] = target: T1, Sigma intracellular receptor 2 (Homo sapiens, UniProt Q5BJF2); assay: Displacement of [3H]-di-o-tolylguanidine from sigma2 receptor (unknown origin) incubated for 1 hr in presence of (+)SKF10047 by liquid scintillation counting method; outline: as §1
[3] = Drug metabolism in Tris-HCl buffer assessed as amount of nitrite released at 100 uM and 37 degree C after 30 mins in presence of nitrate reductase and NADPH by Griess reagent based spectrophotometric analysis; type: physicochemical; conditions: 0.5 h
Outline: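 Test agents at 100 μM incubated in Tris-HCl buffer at 37 °C for 30 min; total nitrite measured with Griess reagent.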

[4] = test system: MCF7; assay: Cytotoxicity against human MCF7 cells assessed as reduction in cell viability after 24 hrs by MTT assay; type: functional, cell-based; conditions: MCF7, 24 h
Outline: (§2)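 MTT viability assay in Caco-2, MCF-7 and HFF-1 cells; top tested concentration 100 μM. IC50 given as mean ± SD of at least two experiments run in quadruplicate.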

[5] = test system: Caco-2; assay: Cytotoxicity against human Caco2 cells assessed as reduction in cell viability after 24 hrs by MTT assay; type: functional, cell-based; conditions: Caco-2, 24 h; outline: as §2
[6] = test system: HFF-1; assay: Cytotoxicity against human HFF1 cells assessed as reduction in cell viability after 24 hrs by MTT assay; type: cell-based; conditions: HFF-1, 24 h; outline: as §2
[7] = test system: HFF-1; assay: Cytotoxicity against human HFF1 cells assessed as reduction in cell viability at 100 uM after 24 hrs by MTT assay relative to control; type: cell-based; conditions: hff-1, 24 h
[8] = target: Sigma non-opioid intracellular receptor 1 (Cavia porcellus) (UniProt Q60492); assay: Displacement of [3H]-(+)-pentazocine from sigma1 receptor in guinea pig brain membranes at 10 uM incubated for 1 hr by liquid scintillation counting method relative to control; type: cell membranes; conditions: Membrane
[9] = target: T1, Sigma intracellular receptor 2; assay: Displacement of [3H]-di-o-tolylguanidine from sigma2 receptor (unknown origin) at 10 uM incubated for 1 hr in presence of (+)SKF10047 by liquid scintillation counting method relative to control
[10] = test system: MCF7; assay: Cytotoxicity against human MCF7 cells assessed as reduction in cell viability at 100 uM after 24 hrs by MTT assay relative to control; type: functional
[11] = test system: Caco-2; assay: Cytotoxicity against human Caco2 cells assessed as reduction in cell viability at 100 uM after 24 hrs by MTT assay relative to control; type: functional
[12] = test system: MCF7; assay: Cytotoxicity against human MCF7 cells assessed as restoration of cell viability loss at IC50 after 24 hrs in presence of PTZ by MTT assay; type: functional, cell-based
Outline: (§3)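 MCF-7 cells given the test agent at its viability-reducing concentration together with 1 μM σ1 agonist (+)-pentazocine or 1 μM σ2 antagonist 1-phenethylpiperidine (AC927); viability read by MTT.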

[13] = test system: MCF7; assay: Cytotoxicity against human MCF7 cells assessed as restoration of cell viability loss at IC50 after 24 hrs in presence of AC927 by MTT assay; type: functional, cell-based; outline: as §3

T1 sequence (Q5BJF2 whole entry): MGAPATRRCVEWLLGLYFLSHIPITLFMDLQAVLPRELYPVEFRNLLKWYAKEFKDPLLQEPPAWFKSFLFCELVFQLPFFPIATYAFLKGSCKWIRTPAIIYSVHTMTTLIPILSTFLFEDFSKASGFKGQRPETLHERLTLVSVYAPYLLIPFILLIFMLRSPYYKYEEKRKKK
Sigma non-opioid intracellular receptor 1, sequence (Q60492 whole entry): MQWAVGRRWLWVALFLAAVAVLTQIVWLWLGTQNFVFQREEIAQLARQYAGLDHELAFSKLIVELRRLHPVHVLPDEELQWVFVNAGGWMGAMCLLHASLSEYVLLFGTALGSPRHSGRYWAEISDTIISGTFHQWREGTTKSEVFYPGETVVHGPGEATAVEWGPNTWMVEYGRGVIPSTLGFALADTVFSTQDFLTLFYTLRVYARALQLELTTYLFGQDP
Sigma non-opioid intracellular receptor 1 (Cavia porcellus), sequence (Q60492 whole entry): as above

| SMILES | Ki [1] | Ki [2] | IC50 [4] | Activity [10] | further results |
| --- | --- | --- | --- | --- | --- |
| O=C(Cc1ccc(CO[N+](=O)[O-])cc1)NC1CCN(Cc2ccccc2)CC1 | 0.17 µM | 2.51 µM |  |  |  |
| O=C(NCCN1CCC(Cc2ccccc2)CC1)c1cccc(CO[N+](=O)[O-])c1 | 0.049 µM | 0.33 µM | 36 µM |  | Drug metabolism [3]: 13 µM; IC50 [5]: 59 µM; IC50 [6]: > 100 µM; Activity [7]: < 50% |
| O=C(O)c1ccc(CO)cc1 | > 10 µM | > 10 µM | > 100 µM | <50% | inhibition [8]: < 50%; inhibition [9]: < 50% |
| O=C(O)c1ccc(CO[N+](=O)[O-])cc1 | > 10 µM | > 10 µM | > 100 µM | <50% | inhibition [8]: < 50%; inhibition [9]: < 50% |
| COc1cccc2c1C(=O)c1c(O)c3c(c(O)c1C2=O)C[C@@](O)(C(=O)CO)C[C@@H]3O[C@H]1C[C@H](N)[C@H](O)[C@H](C)O1 [DOXORUBICIN] |  |  |  |  | IC50 [5]: 21 µM; IC50 [6]: > 100 µM; Activity [7]: < 50% |
| O=C(NCCCN1CCC(Cc2ccccc2)CC1)c1ccc(CO[N+](=O)[O-])cc1 | 0.145 µM | 0.23 µM |  |  |  |
| O=C(NCCCCN1CCC(Cc2ccccc2)CC1)c1ccc(CO)cc1 | 0.711 µM | 2.6 µM | > 100 µM | <50% |  |
| Cc1ccc(C(=O)NCCCCN2CCC(Cc3ccccc3)CC2)cc1 | 0.062 µM | 0.127 µM | 87 µM | <50% |  |
| C[C@@H]1CCO[C@H]2Cn3cc(C(=O)NCc4ccc(F)cc4F)c(=O)c(O)c3C(=O)N12 [DOLUTEGRAVIR] |  | 0.018 µM |  |  |  |
| O=C(NCCCCCN1CCC(Cc2ccccc2)CC1)c1ccc(CO[N+](=O)[O-])cc1 | 0.093 µM | 0.07 µM |  |  |  |
| O=C(NC1CCN(Cc2ccccc2)CC1)c1cccc(CO[N+](=O)[O-])c1 | 0.024 µM | 0.019 µM |  |  |  |
| O=C(NCCCCCN1CCC(Cc2ccccc2)CC1)c1cccc(CO[N+](=O)[O-])c1 | 0.05 µM | 0.142 µM |  |  |  |
| Cc1ccc(C(=O)O)cc1 [4-METHYLBENZOIC ACID] | > 10 µM | > 10 µM | > 100 µM | <50% | inhibition [8]: < 50%; inhibition [9]: < 50% |
| O=C(NC1CCN(Cc2ccccc2)CC1)c1ccc(CO[N+](=O)[O-])cc1 | 0.022 µM | 0.27 µM | > 100 µM | <50% | Drug metabolism [3]: 6.3 µM; IC50 [5]: > 100 µM; IC50 [6]: > 100 µM; Activity [11]: <50%; Activity [7]: < 50% |
| O=C(NCCCCN1CCC(Cc2ccccc2)CC1)c1cccc(CO[N+](=O)[O-])c1 | 0.148 µM | 0.075 µM |  |  |  |
| O=C(NCCCN1CCC(Cc2ccccc2)CC1)c1cccc(CO[N+](=O)[O-])c1 | 0.064 µM | 0.093 µM |  |  |  |
| O=C(NCCCCN1CCC(Cc2ccccc2)CC1)c1ccc(CO[N+](=O)[O-])cc1 | 0.25 µM | 0.089 µM | 26 µM |  | Drug metabolism [3]: 13 µM; IC50 [5]: 28 µM; IC50 [6]: > 100 µM; Activity [12]: inactive; Activity [13]: inactive; Activity [7]: < 50% |
| O=C(NCCN1CCC(Cc2ccccc2)CC1)c1ccc(CO[N+](=O)[O-])cc1 | 0.089 µM | 2.67 µM |  |  |  |
| O=C(Cc1cccc(CO[N+](=O)[O-])c1)NC1CCN(Cc2ccccc2)CC1 | 0.019 µM | 0.32 µM | > 100 µM | <50% | Drug metabolism [3]: 1.3 µM; IC50 [5]: > 100 µM; IC50 [6]: > 100 µM; Activity [11]: <50%; Activity [7]: < 50% |
